# According to ChEMBL document CHEMBL5724801, “EUbOPEN Chemogenomics Library - Multiplex” (2024):
# Where “and” joins values, the source holds several entries; their conditions need not be identical. Identical values can stand only once.
# Tested on: U2OS
# Test: Multiplex assay against U2OS
# Type: toxicity, cell-based
# Details: human
# Method in brief: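 On a CQ1 microscope at 37°C and 5% CO2, live cells were imaged after compound addition. They had been stained at seeding with Hoechst33342, BioTracker Green Microtubule Cytoskeleton Dye, MitoTracker Red and Annexin V Alexa Fluor 680. CellPathfinder machine-learning gating assigned cells to Hoechst high-intensity objects or normal cells, normal cells to healthy, pyknosed or fragmented nuclei, and pyknosed cells to mitotic or apoptotic. Tubulin, mitochondrial-mass and membrane-permeability phenotypes are per cents of healthy-nucleus cells.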
# [1] = 12 h, 1 µM, compound concentration 1 uM
# [2] = 12 h, 10 µM, compound concentration 10 uM
# [3] = 24 h, 1 µM, compound concentration 1 uM
# [4] = 24 h, 10 µM, compound concentration 10 uM
# [5] = 48 h, 1 µM, compound concentration 1 uM
# [6] = 48 h, 10 µM, compound concentration 10 uM
structure (smiles),measurement,setting,value
COCCNc1cc(NC(=O)N2CCCc3cc(CN4CCN(C)CC4=O)c(C=O)nc32)ncc1C#N [FGF401],Population Apoptotic (%),[1],50% and 42.86%
same,Population Fragmented Nuclei (%),[1],2.96% and 1.3%
same,Population Healthy Nuclei (%),[1],87.87% and 85.06%
same,Population Hoechst High Intensity Objects (%),[1],0%
same,Population Membrane Permeable-Phenotype (%),[1],2.15% and 0%
same,Population Mitochondria Different-Phenotype (%),[1],0% and 2.29%
same,Population Mitotic Cells (%),[1],50% and 57.14%
same,Population Normal (%),[1],100%
same,Population Pyknosed Nuclei (%),[1],9.16% and 13.64%
same,Population Tubulin-Different-Phenotype (%),[1],2.15% and 0.76%
same,Total Cell Count,[1],371 and 154
same,Population Apoptotic (%),[2],37.5% and 26.32%
same,Population Fragmented Nuclei (%),[2],0.72% and 5.88%
same,Population Healthy Nuclei (%),[2],91.65% and 82.94%
same,Population Hoechst High Intensity Objects (%),[2],0.24% and 0%
same,Population Membrane Permeable-Phenotype (%),[2],1.3% and 4.26%
same,Population Mitochondria Different-Phenotype (%),[2],0% and 3.55%
same,Population Mitotic Cells (%),[2],62.5% and 73.68%
same,Population Normal (%),[2],99.76% and 100%
same,Population Pyknosed Nuclei (%),[2],7.64% and 11.18%
same,Population Tubulin-Different-Phenotype (%),[2],0.52% and 0%
same,Total Cell Count,[2],420 and 170
same,Population Apoptotic (%),[3],48.94% and 42.31%
same,Population Fragmented Nuclei (%),[3],1.93% and 2.97%
same,Population Healthy Nuclei (%),[3],88.97% and 84.16%
same,Population Hoechst High Intensity Objects (%),[3],0.19% and 0%
same,Population Membrane Permeable-Phenotype (%),[3],0.87% and 1.18%
same,Population Mitochondria Different-Phenotype (%),[3],0.87% and 4.71%
same,Population Mitotic Cells (%),[3],51.06% and 57.69%
same,Population Normal (%),[3],99.81% and 100%
same,Population Pyknosed Nuclei (%),[3],9.09% and 12.87%
same,Population Tubulin-Different-Phenotype (%),[3],0.87% and 0%
same,Total Cell Count,[3],518 and 202
same,Population Apoptotic (%),[4],43.18% and 34.29%
same,Population Fragmented Nuclei (%),[4],1.85% and 3.54%
same,Population Healthy Nuclei (%),[4],90.04% and 80.97%
same,Population Hoechst High Intensity Objects (%),[4],0%
same,Population Membrane Permeable-Phenotype (%),[4],1.23% and 2.19%
same,Population Mitochondria Different-Phenotype (%),[4],0% and 3.28%
same,Population Mitotic Cells (%),[4],56.82% and 65.71%
same,Population Normal (%),[4],100%
same,Population Pyknosed Nuclei (%),[4],8.12% and 15.49%
same,Population Tubulin-Different-Phenotype (%),[4],0.61% and 1.09%
same,Total Cell Count,[4],542 and 226
same,Population Apoptotic (%),[5],45.12% and 50%
same,Population Fragmented Nuclei (%),[5],4.25% and 1.54%
same,Population Healthy Nuclei (%),[5],87.05% and 87.38%
same,Population Hoechst High Intensity Objects (%),[5],0%
same,Population Membrane Permeable-Phenotype (%),[5],0.73% and 3.17%
same,Population Mitochondria Different-Phenotype (%),[5],0.49% and 4.23%
same,Population Mitotic Cells (%),[5],54.88% and 50%
same,Population Normal (%),[5],100%
same,Population Pyknosed Nuclei (%),[5],8.7% and 11.08%
same,Population Tubulin-Different-Phenotype (%),[5],0.73% and 0.7%
same,Total Cell Count,[5],942 and 325
same,Population Apoptotic (%),[6],39.42% and 53.49%
same,Population Fragmented Nuclei (%),[6],2% and 2.76%
same,Population Healthy Nuclei (%),[6],87.6% and 86.43%
same,Population Hoechst High Intensity Objects (%),[6],0% and 0.25%
same,Population Membrane Permeable-Phenotype (%),[6],1.14% and 2.62%
same,Population Mitochondria Different-Phenotype (%),[6],0.11% and 1.45%
same,Population Mitotic Cells (%),[6],60.58% and 46.51%
same,Population Normal (%),[6],100% and 99.75%
same,Population Pyknosed Nuclei (%),[6],10.4% and 10.8%
same,Population Tubulin-Different-Phenotype (%),[6],0.91% and 1.16%
same,Total Cell Count,[6],1000 and 399
O=C(NCc1cccc(O)c1)Nc1nc(-c2ccncc2)cs1,Population Apoptotic (%),[1],37.74% and 30.77%
same,Population Fragmented Nuclei (%),[1],4.64% and 3.9%
same,Population Healthy Nuclei (%),[1],83.06% and 79.22%
same,Population Hoechst High Intensity Objects (%),[1],0% and 0.65%
same,Population Membrane Permeable-Phenotype (%),[1],0.84% and 1.64%
same,Population Mitochondria Different-Phenotype (%),[1],0.28% and 9.02%
same,Population Mitotic Cells (%),[1],62.26% and 69.23%
same,Population Normal (%),[1],100% and 99.35%
same,Population Pyknosed Nuclei (%),[1],12.3% and 16.88%
same,Population Tubulin-Different-Phenotype (%),[1],1.96% and 0%
same,Total Cell Count,[1],431 and 155
same,Population Apoptotic (%),[2],52.63% and 52.17%
same,Population Fragmented Nuclei (%),[2],2.65% and 6.96%
same,Population Healthy Nuclei (%),[2],82.23% and 73.04%
same,Population Hoechst High Intensity Objects (%),[2],0.26% and 0%
same,Population Membrane Permeable-Phenotype (%),[2],1.61% and 4.76%
same,Population Mitotic Cells (%),[2],47.37% and 47.83%
same,Population Normal (%),[2],99.74% and 100%
same,Population Pyknosed Nuclei (%),[2],15.12% and 20%
same,Population Tubulin-Different-Phenotype (%),[2],2.9% and 0%
same,Population Apoptotic (%),[3],47.5% and 43.18%
same,Population Fragmented Nuclei (%),[3],2.77% and 4.12%
same,Population Healthy Nuclei (%),[3],82.47% and 73.2%
same,Population Hoechst High Intensity Objects (%),[3],0%
same,Population Membrane Permeable-Phenotype (%),[3],1.12% and 3.52%
same,Population Mitochondria Different-Phenotype (%),[3],0% and 5.63%
same,Population Mitotic Cells (%),[3],52.5% and 56.82%
same,Population Normal (%),[3],100%
same,Population Pyknosed Nuclei (%),[3],14.76% and 22.68%
same,Population Tubulin-Different-Phenotype (%),[3],0.67% and 0%
same,Total Cell Count,[3],542 and 194
same,Population Apoptotic (%),[4],44.26% and 50%
same,Population Fragmented Nuclei (%),[4],3.67% and 6.77%
same,Population Healthy Nuclei (%),[4],83.15% and 67.67%
same,Population Hoechst High Intensity Objects (%),[4],0%
same,Population Membrane Permeable-Phenotype (%),[4],1.82% and 5.56%
same,Population Mitotic Cells (%),[4],55.74% and 50%
same,Population Normal (%),[4],100%
same,Population Pyknosed Nuclei (%),[4],13.17% and 25.56%
same,Population Tubulin-Different-Phenotype (%),[4],1.82% and 1.11%
same,Population Apoptotic (%),[5],50.98% and 51.79%
same,Population Fragmented Nuclei (%),[5],4.55% and 3.91%
same,Population Healthy Nuclei (%),[5],84.92% and 77.85%
same,Population Hoechst High Intensity Objects (%),[5],0.1% and 0%
same,Population Membrane Permeable-Phenotype (%),[5],0.12% and 2.09%
same,Population Mitochondria Different-Phenotype (%),[5],0% and 3.35%
same,Population Mitotic Cells (%),[5],49.02% and 48.21%
same,Population Normal (%),[5],99.9% and 100%
same,Population Pyknosed Nuclei (%),[5],10.54% and 18.24%
same,Population Tubulin-Different-Phenotype (%),[5],1.22% and 1.26%
same,Population Apoptotic (%),[6],60.92% and 61.11%
same,Population Fragmented Nuclei (%),[6],2.84% and 9.2%
same,Population Healthy Nuclei (%),[6],84.18% and 68.71%
same,Population Hoechst High Intensity Objects (%),[6],0%
same,Population Membrane Permeable-Phenotype (%),[6],1.6% and 6.25%
same,Population Mitochondria Different-Phenotype (%),[6],0% and 18.75%
same,Population Mitotic Cells (%),[6],39.08% and 38.89%
same,Population Normal (%),[6],100%
same,Population Pyknosed Nuclei (%),[6],12.99% and 22.09%
same,Population Tubulin-Different-Phenotype (%),[6],1.24% and 0.89%
